# The source made the active and inactive calls. The calls are words filed in the database; no cut-off is given here.
# How the values were obtained:
# P2Y purinoceptor 2 [1] = target: P2Y purinoceptor 2 (Homo sapiens, UniProt P41231, S296A); assay: Agonist activity at N-terminal HA epitope-tagged human P2Y2 receptor S296A mutant expressed in human 1321N1 cells assessed as increase in intracellular calcium level; format: functional, cell-based
# Outline: (§1)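 Retrovirally transduced stable 1321N1 astrocytoma lines (wild-type lines of differing expression, or mutants) in suspension, loaded with Oregon Green BAPTA-1/AM for 1 h at room temperature. Cells were plated at 150000 per well in Krebs-HEPES pH 7.4 and held 20 min at 28 °C in the dark.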
# P2Y purinoceptor 2 [2] = target: T1, P2Y purinoceptor 2 (Homo sapiens, UniProt P41231); assay: Agonist activity at N-terminal HA epitope-tagged wild type 4 human P2Y2 receptor expressed in human 1321N1 cells assessed as increase in intracellular calcium level; format: functional, cell-based; outline: as §1
# [3] = system: P2Y purinoceptor 2 (Homo sapiens), P41231 [S296A]; assay: Agonist activity at N-terminal HA epitope-tagged human P2Y2 receptor S296A mutant expressed in human 1321N1 cells assessed as increase in intracellular calcium level relative to carbachol; format: functional, cell-based
# Outline: (§2)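 Retrovirally transduced stable 1321N1 astrocytoma lines (wild-type lines of differing expression, or mutants) in suspension, loaded with Oregon Green BAPTA-1/AM for 1 h at room temperature. Cells were plated at 150000 per well in Krebs-HEPES pH 7.4 and held 20 min at 28 °C in the dark. Agonist was then injected, with fluorescence read at ex 485/em 520 nm for 60 × 0.4 s.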
# [4] = system: P2Y purinoceptor 2 (Homo sapiens), P41231 [R177A]; assay: Agonist activity at N-terminal HA epitope-tagged human P2Y2 receptor R177A mutant expressed in human 1321N1 cells assessed as increase in intracellular calcium level relative to carbachol; format: functional, cell-based; outline: as §2
# P2Y purinoceptor 2 [5] = target: T1, P2Y purinoceptor 2; assay: Agonist activity at N-terminal HA epitope-tagged wild type human P2Y2 receptor expressed in human 1321N1 cells assessed as increase in intracellular calcium level; format: functional, cell-based; outline: as §2
# P2Y purinoceptor 2 [6] = target: T1, P2Y purinoceptor 2; assay: Agonist activity at N-terminal HA epitope-tagged wild type 4 human P2Y2 receptor expressed in human 1321N1 cells assessed as increase in intracellular calcium level relative to carbachol; format: functional, cell-based; outline: as §2
# [7] = system: P2Y purinoceptor 2 (Homo sapiens), P41231 [UNDEFINED MUTATION]; assay: Ratio of EC50 for N-terminal HA epitope-tagged human P2Y2 receptor C278S mutant to EC50 for wild type 3 human P2Y2 receptor
# [8] = system: P2Y purinoceptor 2 (Homo sapiens), P41231 [UNDEFINED MUTATION]; assay: Ratio of EC50 for N-terminal HA epitope-tagged human P2Y2 receptor Y114A mutant to EC50 for wild type 3 human P2Y2 receptor
# Outline: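 HA-tagged receptors (wild type or mutant) were stably expressed in 1321N1 astrocytoma cells via retrovirus. Cells were loaded with Oregon Green BAPTA-1/AM in Krebs-HEPES pH 7.4, then kept 20 min at 28 °C before agonist injection. Fluorescence was read at 520 nm (excitation 485 nm). […] Each mutant was compared with the wild-type line of similar expression.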
# [9] = system: P2Y purinoceptor 2 (Homo sapiens), P41231 [R177A,R180A]; assay: Agonist activity at N-terminal HA epitope-tagged human P2Y2 receptor R177A_R180A double mutant expressed in human 1321N1 cells assessed as increase in intracellular calcium level relative to carbachol; format: functional, cell-based; outline: as §2
# P2Y purinoceptor 2 [10] = target: P2Y purinoceptor 2 (Homo sapiens, UniProt P41231, R272A); assay: Agonist activity at N-terminal HA epitope-tagged human P2Y2 receptor R272A mutant expressed in human 1321N1 cells assessed as increase in intracellular calcium level; format: functional, cell-based
# Outline: (§3)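 1321N1 astrocytoma cells stably expressing mutant receptor (retroviral transfection, G418 selection), loaded with Oregon Green BAPTA-1/AM in Krebs-HEPES pH 7.4 for 1 h at room temperature. Plated at 150000 cells/well and held 20 min at 28 °C in the dark. Efficacy relative to 100 µM carbachol.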
# P2Y purinoceptor 2 [11] = target: T1, P2Y purinoceptor 2; assay: Agonist activity at N-terminal HA epitope-tagged wild type 3 human P2Y2 receptor expressed in human 1321N1 cells assessed as increase in intracellular calcium level; format: functional, cell-based; outline: as §1
# P2Y purinoceptor 2 [12] = target: P2Y purinoceptor 2 (Homo sapiens, UniProt P41231, Y118A); assay: Agonist activity at N-terminal HA epitope-tagged human P2Y2 receptor Y118A mutant expressed in human 1321N1 cells assessed as increase in intracellular calcium level; format: functional, cell-based; outline: as §3
# [13] = system: P2Y purinoceptor 2 (Homo sapiens), P41231 [C278S]; assay: Agonist activity at N-terminal HA epitope-tagged human P2Y2 receptor C278S mutant expressed in human 1321N1 cells assessed as increase in intracellular calcium level relative to carbachol; format: functional, cell-based; outline: as §2
# P2Y purinoceptor 2 [14] = target: P2Y purinoceptor 2 (Homo sapiens, UniProt P41231, C278S); assay: Agonist activity at N-terminal HA epitope-tagged human P2Y2 receptor C278S mutant expressed in human 1321N1 cells assessed as increase in intracellular calcium level; format: functional, cell-based; outline: as §3
# P2Y purinoceptor 2 [15] = target: P2Y purinoceptor 2 (Homo sapiens, UniProt P41231, R177A/R180A); assay: Agonist activity at N-terminal HA epitope-tagged human P2Y2 receptor R177A_R180A double mutant expressed in human 1321N1 cells assessed as increase in intracellular calcium level; format: functional, cell-based; outline: as §3
# P2Y purinoceptor 2 [16] = target: P2Y purinoceptor 2 (Homo sapiens, UniProt P41231, R177A); assay: Agonist activity at N-terminal HA epitope-tagged human P2Y2 receptor R177A mutant expressed in human 1321N1 cells assessed as increase in intracellular calcium level; format: functional, cell-based; outline: as §3
# [17] = system: P2Y purinoceptor 2 (Homo sapiens), P41231 [Y118A]; assay: Agonist activity at N-terminal HA epitope-tagged human P2Y2 receptor Y118A mutant expressed in human 1321N1 cells assessed as increase in intracellular calcium level relative to carbachol; format: functional, cell-based; outline: as §2
# [18] = system: P2Y purinoceptor 2 (Homo sapiens), P41231 [Y198A]; assay: Agonist activity at N-terminal HA epitope-tagged human P2Y2 receptor Y198A mutant expressed in human 1321N1 cells assessed as increase in intracellular calcium level relative to carbachol; format: functional, cell-based; outline: as §2
# [19] = system: P2Y purinoceptor 2 (Homo sapiens), P41231 [UNDEFINED MUTATION]; assay: Ratio of EC50 for N-terminal HA epitope-tagged human P2Y2 receptor R177A_R180A double mutant to EC50 for wild type 4 human P2Y2 receptor
# [20] = system: P2Y purinoceptor 2 (Homo sapiens), P41231 [Y114A]; assay: Agonist activity at N-terminal HA epitope-tagged human P2Y2 receptor Y114A mutant expressed in human 1321N1 cells assessed as increase in intracellular calcium level relative to carbachol; format: functional, cell-based; outline: as §2
# [21] = system: P2Y purinoceptor 2 (Homo sapiens), P41231 [UNDEFINED MUTATION]; assay: Ratio of EC50 for N-terminal HA epitope-tagged human P2Y2 receptor Y118A mutant to EC50 for wild type 3 human P2Y2 receptor
# P2Y purinoceptor 2 [22] = target: P2Y purinoceptor 2 (Homo sapiens, UniProt P41231, Y198A); assay: Agonist activity at N-terminal HA epitope-tagged human P2Y2 receptor Y198A mutant expressed in human 1321N1 cells assessed as increase in intracellular calcium level; format: functional, cell-based; outline: as §3
# P2Y purinoceptor 2 [23] = target: P2Y purinoceptor 2 (Homo sapiens, UniProt P41231, R194H); assay: Agonist activity at N-terminal HA epitope-tagged human P2Y2 receptor R194H mutant expressed in human 1321N1 cells assessed as increase in intracellular calcium level; format: functional, cell-based; outline: as §3
# P2Y purinoceptor 2 [24] = target: P2Y purinoceptor 2 (Homo sapiens, UniProt P41231, Y114A); assay: Agonist activity at N-terminal HA epitope-tagged human P2Y2 receptor Y114A mutant expressed in human 1321N1 cells assessed as increase in intracellular calcium level; format: functional, cell-based; outline: as §3
# P2Y purinoceptor 2 [25] = target: T1, P2Y purinoceptor 2; assay: Agonist activity at N-terminal HA epitope-tagged wild type 3 human P2Y2 receptor expressed in human 1321N1 cells assessed as increase in intracellular calcium level relative to carbachol; format: functional, cell-based; outline: as §2
# [26] = system: P2Y purinoceptor 2 (Homo sapiens), P41231 [R180A]; assay: Agonist activity at N-terminal HA epitope-tagged human P2Y2 receptor R180A mutant expressed in human 1321N1 cells assessed as increase in intracellular calcium level relative to carbachol; format: functional, cell-based; outline: as §2
# [27] = system: P2Y purinoceptor 2 (Homo sapiens), P41231 [R194H]; assay: Agonist activity at N-terminal HA epitope-tagged human P2Y2 receptor R194H mutant expressed in human 1321N1 cells assessed as increase in intracellular calcium level relative to carbachol; format: functional, cell-based; outline: as §2
# P2Y purinoceptor 2 [28] = target: P2Y purinoceptor 2 (Homo sapiens, UniProt P41231, R180A); assay: Agonist activity at N-terminal HA epitope-tagged human P2Y2 receptor R180A mutant expressed in human 1321N1 cells assessed as increase in intracellular calcium level; format: functional, cell-based; outline: as §3
# [29] = system: P2Y purinoceptor 2 (Homo sapiens), P41231 [R272A]; assay: Agonist activity at N-terminal HA epitope-tagged human P2Y2 receptor R272A mutant expressed in human 1321N1 cells assessed as increase in intracellular calcium level relative to carbachol; format: functional, cell-based; outline: as §2
# [30] = system: P2Y purinoceptor 2 (Homo sapiens), P41231 [R272A]; assay: Agonist activity at N-terminal HA epitope-tagged human P2Y2 receptor R272A mutant expressed in human 1321N1 cells assessed as increase in intracellular calcium level up to 300 uM relative to carbachol; format: functional, cell-based; outline: as §2
# [31] = system: P2Y purinoceptor 2 (Homo sapiens), P41231 [UNDEFINED MUTATION]; assay: Ratio of efficacy for N-terminal HA epitope-tagged human P2Y2 receptor R194H mutant to efficacy for wild type 3 human P2Y2 receptor
# T1 sequence (P41231 whole entry): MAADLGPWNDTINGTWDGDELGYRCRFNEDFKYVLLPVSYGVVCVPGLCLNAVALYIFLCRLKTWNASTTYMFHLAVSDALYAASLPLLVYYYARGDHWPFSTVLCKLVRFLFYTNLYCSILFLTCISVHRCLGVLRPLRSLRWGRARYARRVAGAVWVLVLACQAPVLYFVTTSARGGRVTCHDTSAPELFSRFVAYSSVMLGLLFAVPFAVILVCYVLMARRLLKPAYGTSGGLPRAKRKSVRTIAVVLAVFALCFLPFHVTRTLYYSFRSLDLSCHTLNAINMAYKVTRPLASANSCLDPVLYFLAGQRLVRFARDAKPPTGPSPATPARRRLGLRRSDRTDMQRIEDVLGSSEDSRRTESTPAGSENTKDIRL
# Chain of P2Y purinoceptor 2 (Homo sapiens), P41231 [UNDEFINED MUTATION] (P41231 whole entry, looked up, stated change not applied): as the sequence (P41231 whole entry) above
# Chain of P2Y purinoceptor 2 (Homo sapiens, UniProt P41231, Y198A) (P41231 whole entry Y198A): as the sequence (P41231 whole entry) above, with Y198A counted along it
# Chain of P2Y purinoceptor 2 (Homo sapiens), P41231 [Y198A] (P41231 whole entry Y198A): as the sequence (P41231 whole entry) above, with Y198A counted along it
# Chain of P2Y purinoceptor 2 (Homo sapiens), P41231 [Y118A] (P41231 whole entry Y118A): as the sequence (P41231 whole entry) above, with Y118A counted along it
# Chain of P2Y purinoceptor 2 (Homo sapiens, UniProt P41231, Y118A) (P41231 whole entry Y118A): as the sequence (P41231 whole entry) above, with Y118A counted along it
# Chain of P2Y purinoceptor 2 (Homo sapiens), P41231 [R177A] (P41231 whole entry R177A): as the sequence (P41231 whole entry) above, with R177A counted along it
# Chain of P2Y purinoceptor 2 (Homo sapiens, UniProt P41231, R177A) (P41231 whole entry R177A): as the sequence (P41231 whole entry) above, with R177A counted along it
# Chain of P2Y purinoceptor 2 (Homo sapiens, UniProt P41231, R194H) (P41231 whole entry R194H): as the sequence (P41231 whole entry) above, with R194H counted along it
# Chain of P2Y purinoceptor 2 (Homo sapiens), P41231 [R194H] (P41231 whole entry R194H): as the sequence (P41231 whole entry) above, with R194H counted along it
# Chain of P2Y purinoceptor 2 (Homo sapiens), P41231 [R177A,R180A] (P41231 whole entry R177A/R180A): as the sequence (P41231 whole entry) above, with R177A, R180A counted along it
# Chain of P2Y purinoceptor 2 (Homo sapiens, UniProt P41231, R177A/R180A) (P41231 whole entry R177A/R180A): as the sequence (P41231 whole entry) above, with R177A, R180A counted along it
# Chain of P2Y purinoceptor 2 (Homo sapiens), P41231 [R180A] (P41231 whole entry R180A): as the sequence (P41231 whole entry) above, with R180A counted along it
# Chain of P2Y purinoceptor 2 (Homo sapiens, UniProt P41231, R180A) (P41231 whole entry R180A): as the sequence (P41231 whole entry) above, with R180A counted along it
# Chain of P2Y purinoceptor 2 (Homo sapiens, UniProt P41231, Y114A) (P41231 whole entry Y114A): as the sequence (P41231 whole entry) above, with Y114A counted along it
# Chain of P2Y purinoceptor 2 (Homo sapiens), P41231 [Y114A] (P41231 whole entry Y114A): as the sequence (P41231 whole entry) above, with Y114A counted along it
# Chain of P2Y purinoceptor 2 (Homo sapiens, UniProt P41231, R272A) (P41231 whole entry R272A): as the sequence (P41231 whole entry) above, with R272A counted along it
# Chain of P2Y purinoceptor 2 (Homo sapiens), P41231 [R272A] (P41231 whole entry R272A): as the sequence (P41231 whole entry) above, with R272A counted along it
# Chain of P2Y purinoceptor 2 (Homo sapiens, UniProt P41231, S296A) (P41231 whole entry S296A): as the sequence (P41231 whole entry) above, with S296A counted along it
# Chain of P2Y purinoceptor 2 (Homo sapiens), P41231 [S296A] (P41231 whole entry S296A): as the sequence (P41231 whole entry) above, with S296A counted along it
# Chain of P2Y purinoceptor 2 (Homo sapiens, UniProt P41231, C278S) (P41231 whole entry C278S): as the sequence (P41231 whole entry) above, with C278S counted along it
# Chain of P2Y purinoceptor 2 (Homo sapiens), P41231 [C278S] (P41231 whole entry C278S): as the sequence (P41231 whole entry) above, with C278S counted along it
smiles,measurement,setting,value
Nc1ncnc2c1ncn2[C@@H]1O[C@H](COP(=O)(O)OP(=O)(O)OP(=O)(O)O)[C@@H](O)[C@H]1O [ADENOSINE TRIPHOSPHATE],EC50,P2Y purinoceptor 2 [1],> 300000 nM
same,EC50,P2Y purinoceptor 2 [2],63.1 nM
same,Efficacy,[3],5%
same,Efficacy,[4],117%
same,Activity,P2Y purinoceptor 2 [5],Dose-dependent effect
same,Efficacy,P2Y purinoceptor 2 [6],110%
same,Ratio EC50,[7],10
same,Ratio EC50,[8],2
same,Efficacy,[9],104%
same,EC50,P2Y purinoceptor 2 [10],11700 nM
same,EC50,P2Y purinoceptor 2 [11],95.8 nM
same,EC50,P2Y purinoceptor 2 [12],299 nM
same,Efficacy,[13],97%
same,EC50,P2Y purinoceptor 2 [14],1000 nM
same,EC50,P2Y purinoceptor 2 [15],239 nM
same,EC50,P2Y purinoceptor 2 [16],183 nM
same,Efficacy,[17],41%
same,Efficacy,[18],126%
same,Ratio EC50,[19],4
same,Efficacy,[20],87%
same,Ratio EC50,[21],3
same,EC50,P2Y purinoceptor 2 [22],120 nM
same,EC50,P2Y purinoceptor 2 [23],111 nM
same,EC50,P2Y purinoceptor 2 [24],30.1 nM
same,Efficacy,P2Y purinoceptor 2 [25],92%
same,Efficacy,[26],115%
same,Efficacy,[27],130%
same,EC50,P2Y purinoceptor 2 [28],237 nM
same,Efficacy,[29],87%
Nc1ncnc2c1ncn2[C@@H]1O[C@H](COP(=O)(O)OP(=O)(O)OP(=O)(O)OP(=O)(O)OC[C@H]2O[C@@H](n3cnc4c(N)ncnc43)[C@H](O)[C@@H]2O)[C@@H](O)[C@H]1O [DIADENOSINE TETRAPHOSPHATE],EC50,P2Y purinoceptor 2 [1],> 300000 nM
same,EC50,P2Y purinoceptor 2 [2],167 nM
same,Efficacy,[3],12%
same,Efficacy,[4],86%
same,Efficacy,P2Y purinoceptor 2 [6],100%
same,Ratio EC50,[7],560
same,Efficacy,[9],98%
same,EC50,P2Y purinoceptor 2 [10],740000 nM
same,EC50,P2Y purinoceptor 2 [11],145 nM
same,EC50,P2Y purinoceptor 2 [12],345 nM
same,Efficacy,[13],inactive
same,EC50,P2Y purinoceptor 2 [14],81000 nM
same,Efficacy,[30],inactive
same,EC50,P2Y purinoceptor 2 [15],665 nM
same,EC50,P2Y purinoceptor 2 [16],1230 nM
same,Efficacy,[17],15%
same,Efficacy,[18],117%
same,Efficacy,[20],128%
same,EC50,P2Y purinoceptor 2 [22],335 nM
same,EC50,P2Y purinoceptor 2 [23],185 nM
same,EC50,P2Y purinoceptor 2 [24],170 nM
same,Efficacy,P2Y purinoceptor 2 [25],68%
same,Efficacy,[26],68%
same,Ratio efficacy,[31],2
same,Efficacy,[27],149%
same,EC50,P2Y purinoceptor 2 [28],423 nM
